From PubChem BioAssay
Activity calls are given as the source filed them.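 The calls were made as follows, unless noted: active = NADPH fluorescence slope more negative than the mean of all samples by about 3 SD, 99.7% confidence; inactive = the rest.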

Columns and labels:
[1] = inhibitors of TNFa-induced NFkB p65 translocation, primary screen, imaging, HUVEC, MLSMR starter and 10KST1 sets (AID 438;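 active = inhibition above 20% together with a positive visual image hit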;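 also: compound added about 3h40 before a 20 min TNFalpha stimulation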;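 as to inhibition: signal is the nuclear over cytoplasmic p65 intensity ratio per well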); conditions: HUVEC TNFa-induced p65 nuclear translocation; cell count: measured here: nuclei count (cytotoxicity indicator), at 2.08 µM; inhibition: at 2 µM, stronger effect = higher value, 0% TNFa-plus-vehicle, 100% no-TNFa wells
[2] = inhibitors of mutant huntingtin aggregation, primary screen, imaging, exon1htt(103Q)mCFP cells, high-content imaging (AID 483;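 active = visual image review flags a hit and inhibition of aggregation exceeds 20%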;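 also: compound exposure lasted 3 days before fixation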;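 as to nuclei count: percent of the per-plate median nuclei count of sample wells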); conditions: exon1htt(103Q)mCFP cell line, aggregate imaging, at 2 µM; inhibition of aggregation: stronger effect = higher value; nuclei count: measured here: cell count, toxicity
[3] = inhibitors of E-selectin induction by TNFa, primary screen, imaging, HUVEC, immunofluorescence, MLSMR starter and 10KST1 sets (AID 487;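 active = visually confirmed hit in the image check and inhibition above 20%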;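 as to inhibition: signal is fraction of cell area covered by stained E-selectin grains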;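 as to nuclei count: 100% = median nuclei count of all wells on the same plate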); conditions: HUVEC TNFalpha-induced E-selectin immunofluorescence imaging, at 2 µM; inhibition: stronger effect = higher value; nuclei count: measured here: cell number, toxicity
[4] = molecular target: Voltage-gated potassium channel subunit beta-2 (Rattus norvegicus) (UniProt P62483); assay: KvBeta enzyme negative modulators, primary screen, biochemical, NADPH fluorescence (AID 622;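 active = fluorescence slope higher than the sample average by over 3 SD, cut at about -0.22 in these data, passing the limit was not always enough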;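 also: slope of raw intensity against log time taken from 70 to 1610 s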); conditions: recombinant KvBeta, 4-cyanobenzaldehyde reduction, at 10 µM, stronger effect = higher value
[5] = molecular target: Voltage-gated potassium channel subunit beta-2 (Rattus norvegicus) (UniProt P62483); assay: KvBeta positive modulators, primary screen, biochemical, NADPH fluorescence (AID 623); conditions: Recombinant KvBeta, NADPH fluorescence decrease slope, 10 min; at 10 µM; stronger effect = lower value;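 also: fluorescence intensity change per second fitted from 20 to 320 s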
[6] = molecular target: Muscarinic acetylcholine receptor M4 (Homo sapiens) (UniProt P08173); assay: compounds altering M4/GIRK thallium flux, either direction, primary screen, M4 allosteric agonist project, cell-based, HEK293 M4/GIRK, BTC-AM (AID 625;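 active = fluorescence slope after compound addition differing from the mean of all tested samples at 99.7% confidence, mostly higher but some lower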;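 also: thallium influx through GIRK channels coupled to M4 in HEK293 cells with BTC-AM dye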); conditions: at 10 µM, actives lie on both sides
Procedure, shortened: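 assay system = HEK293 cells with M4 receptor and GIRK channels | medium = pH 7.3 thallium assay buffer | doses = 10 µM final, single point | timing = cells overnight at 37 °C, BTC-AM loading 1 h, reads 2 min total | signal = BTC-AM fluorescence, 1 Hz kinetic reads | read-out = post-addition slope, 15–24 s, of baseline-normalized fluorescence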

[7] = inhibitors of Sendai virus-induced IRF3 signaling, primary screen, TLR/RLR signaling modifier project, cell-based, Sendai virus stimulus, luciferase, 10K MLSCN set (AID 602276;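 active = inhibition at or above 50% at 10 µM; inactive = inhibition below 50%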;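 also: firefly luciferase from ISG56 promoter only with Renilla not read in this screen; 0% = Sendai virus plus DMSO and 100% = medium plus DMSO without virus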); conditions: HEK293 RL24 IRF3 luciferase reporter, at 10 µM, stronger effect = higher value
[8] = inhibitors of poly I:C-induced TLR3 signaling, primary screen, cell-based, poly I:C stimulus, luciferase, 10K MLSCN set (AID 602277;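 active = inhibition of the reporter signal at or above 50%; inactive = inhibition below 50%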); conditions: HEK293-TLR3 RL24 IRF3 luciferase reporter, at 10 µM, stronger effect = higher value

Voltage-gated potassium channel subunit beta-2 (Rattus norvegicus), sequence (P62483 whole entry, looked up): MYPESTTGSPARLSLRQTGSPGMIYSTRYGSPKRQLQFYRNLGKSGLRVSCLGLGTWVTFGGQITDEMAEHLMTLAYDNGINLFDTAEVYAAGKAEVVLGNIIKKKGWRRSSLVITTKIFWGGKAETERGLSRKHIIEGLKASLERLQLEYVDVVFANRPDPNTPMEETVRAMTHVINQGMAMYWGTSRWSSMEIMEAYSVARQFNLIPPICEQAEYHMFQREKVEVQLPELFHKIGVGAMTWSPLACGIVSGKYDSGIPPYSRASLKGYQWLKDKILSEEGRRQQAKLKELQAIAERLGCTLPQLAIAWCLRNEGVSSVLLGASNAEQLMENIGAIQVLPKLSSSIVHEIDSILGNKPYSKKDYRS
Muscarinic acetylcholine receptor M4 (Homo sapiens), sequence (P08173 whole entry, looked up): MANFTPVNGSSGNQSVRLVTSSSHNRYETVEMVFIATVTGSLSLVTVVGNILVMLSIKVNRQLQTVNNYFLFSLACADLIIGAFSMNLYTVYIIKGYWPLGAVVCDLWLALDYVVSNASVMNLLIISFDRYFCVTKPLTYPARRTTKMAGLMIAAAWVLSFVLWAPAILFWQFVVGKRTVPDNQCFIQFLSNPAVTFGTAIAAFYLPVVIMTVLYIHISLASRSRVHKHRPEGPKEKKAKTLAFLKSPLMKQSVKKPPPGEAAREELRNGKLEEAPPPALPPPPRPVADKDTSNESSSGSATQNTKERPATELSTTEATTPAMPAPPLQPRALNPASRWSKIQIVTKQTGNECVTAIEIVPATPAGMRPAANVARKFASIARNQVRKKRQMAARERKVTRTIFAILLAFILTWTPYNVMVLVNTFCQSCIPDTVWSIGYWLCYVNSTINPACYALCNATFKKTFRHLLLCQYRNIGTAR

| Structure (SMILES) | cell count [1] | inhibition [1] | inhibition of aggregation [2] | nuclei count [2] [%] | inhibition [3] | nuclei count [3] [%] | fluorescence slope [4] | NADPH fluorescence slope [5] | fluorescence slope [6] | inhibition [7] | inhibition [8] |
| --- | --- | --- | --- | --- | --- | --- | --- | --- | --- | --- | --- |
| O=c1c2c3c(sc2nc2sc(C4CC4)nn12)CCCC3 | 428 | -8.3% (inactive) | 19.5% (inactive) | 80.2 | 34.4% (inactive) | 67.7 | -0.602 (inactive) | 3.7e-05 (inactive) | 0.00546 (inactive) | -18.7% (inactive) | -51.7% (inactive) |
| O=C(c1ccccc1)N1CCCCC(Sc2nnnn2-c2ccccc2)C1=O (centres undefined) | 385 | -15.4% (inactive) | 28.5% (inactive) | 76.4 | -112% (inactive) | 134 | -0.546 (inactive) | -2.4e-05 (inactive) | 0.00399 (inactive) | 4.27% (inactive) | 4.71% (inactive) |
| Cc1cccc(C(=O)N2CCN(C(=O)c3cccc(C)c3)C(C)C2)c1 (centres undefined) | 394 | -3.8% (inactive) | 3.6% (inactive) | 113 | -31.8% (inactive) | 114 | -0.311 (inactive) | 1.4e-05 (inactive) | 0.00692 (inactive) | -15.5% (inactive) | -12% (inactive) |
| C=C(C)CSc1nnc(-c2cccc(S(=O)(=O)N(C)C)c2)n1-c1cc(OC)ccc1OC | 712 | -12.2% (inactive) | 31.2% (active) | 123 | -12.6% (inactive) | 107 | -0.576 (inactive) | 4e-05 (inactive) | 0.00586 (inactive) | 18.8% (inactive) | 34.6% (inactive) |
| O=C(O)c1cc2c([nH]c1=O)CCCC2 | 661 | -18.4% (inactive) | 24.5% (inactive) | 96.3 | -0.2% (inactive) | 100 | -0.585 (inactive) | 2.3e-05 (inactive) | 0.00466 (inactive) | 13.7% (inactive) | 24.4% (inactive) |
| COc1cccc(CNC(=O)CCn2c(=O)oc3ccccc32)c1 | 277 | -11.3% (inactive) | 21.1% (inactive) | 8.9 | -28.3% (inactive) | 104 | -0.551 (inactive) | 5e-05 (inactive) | 0.0058 (inactive) | 14.4% (inactive) | 20.5% (inactive) |
| COc1ccc(N2C(=O)C3CCCN3C2c2ccc(F)cc2)cc1Cl (centres undefined) | 412 | -2.7% (inactive) | -12.9% (inactive) | 101 | 18.5% (inactive) | 89.1 | -0.538 (inactive) | -1.5e-05 (inactive) | 0.00539 (inactive) | 7.49% (inactive) | 14.6% (inactive) |
| CCOc1ccc(OCc2ccc(C(=O)Nc3cccc(C)n3)o2)cc1 | 731 | -4.2% (inactive) | -3.4% (inactive) | 114 | -43.1% (inactive) | 117 | -0.557 (inactive) | -6.3e-05 (inactive) | 0.00558 (inactive) | -27% (inactive) | -74% (inactive) |
| Cc1ccc(C(C)C)c(OCCCN2CC(C)OC(C)C2)c1 (centres undefined) | 344 | -3.9% (inactive) | -17.9% (inactive) | 106 | -2.6% (inactive) | 100 | -0.243 (inactive) | -5.1e-06 (inactive) | 0.00607 (inactive) | 8.84% (inactive) | 26.1% (inactive) |
| COc1ccccc1N1CCN(C(=O)c2oc3cc(C)c(C)cc3c2C)CC1 | 355 | 1.3% (inactive) | -10.8% (inactive) | 101 | -46.9% (inactive) | 87.3 | -0.546 (inactive) | 2.2e-05 (inactive) | 0.00423 (inactive) | 21.1% (inactive) | 15% (inactive) |
| Cc1ccc(-c2ccc(/C=N/n3cnnc3)o2)cc1Cl | 432 | -1.5% (inactive) | 2.7% (inactive) | 85.3 | 10.4% (inactive) | 110 | -0.555 (inactive) | -1.9e-05 (inactive) | 0.00662 (inactive) | 3.11% (inactive) | -7.7% (inactive) |
| O=C(NCCc1ccccc1)C1CCN(S(=O)(=O)N2CCC3(CC2)OCCO3)CC1 | 715 | 0.2% (inactive) | -7.7% (inactive) | 111 | 16.5% (inactive) | 104 | -0.544 (inactive) | -4.5e-05 (inactive) | 0.00522 (inactive) | 21.6% (inactive) | 20.5% (inactive) |
| Cc1ccc(SCCC(=O)N(C)C)cc1 | 637 | -8.6% (inactive) | 10.5% (inactive) | 89.8 | -143% (inactive) | 103 | -0.459 (inactive) | -2.6e-05 (inactive) | 0.00561 (inactive) | -10.8% (inactive) | -52.8% (inactive) |
| CCSc1nc2c(c(=O)n1CC)SC(C)C2 (centres undefined) | 224 | 2.8% (inactive) | 0.4% (inactive) | 92.4 | 8.4% (inactive) | 95 | -0.401 (inactive) | -0.000126 (inactive) | 0.00651 (inactive) | 7.34% (inactive) | 18.7% (inactive) |
